Consider 73 sequences from the array DNA melting data of Ke et al. (doi:10.1101/2024.01.08.574731).

Data set [1] is described as follows: folding enthalpy; higher = less favourable; fluorescence melt of hairpins on a sequencing array, two-state fit. To be noted: sodium 0.088 M. Summed up:
(§1)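 Melting temperature and folding enthalpy were derived from bootstrapped two-state fits. The fitted temperatures were raised by 9.35 °C to agree with UV melts, and four replicates were combined by inverse variance. The underlying data were Cy3 fluorescence images of library hairpins, with annealed Cy3 and quencher oligos, on a sequenced MiSeq flow cell in 50 mM Na-HEPES pH 8.0, 25 mM NaCl, taken in 2.5 °C steps up to 60 °C, normalised to pre-quench Cy3 and to control constructs.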

Data set [2] can be described thus: melting temperature; fluorescence melt of hairpins on a sequencing array, two-state fit, raised by 9.35 °C to match UV melts. To be noted: sodium 0.088 M. In outline:
as §1

Turning to GTCCCTGGAAACGGGGAC (((((.(....).))))), in data set [1], the folding enthalpy is -49 kcal/mol. In data set [2], the Tm was 56.4 °C.
GTCCGACCGAAAGGTGAC (((..(((....)))))): the folding enthalpy in data set [1] is -16.6 kcal/mol. Further, the Tm in data set [2] worked out at 36.6 °C.
In the case of GTCCGACGAAAGTCAGAC (((.(((....))).))), in data set [1], the folding enthalpy is -23.5 kcal/mol. Moreover, the Tm in data set [2] was 50 °C.
The matching figures for GTCCGAGGAAACTCAGAC (((.(((....))).))): -21.4 kcal/mol and 35.9 °C.
On the same counts, the results for GTCCGAGGAAACTTGGAC ((((.((....)).)))) are -29.9 kcal/mol and 51 °C.
With GTCCGCACGAAAGTGGAC (((..(((....)))))), the folding enthalpy in data set [1] is -19.6 kcal/mol. Besides, the Tm in data set [2] came out at 47.1 °C.
The matching figures for GTCCGCCCGAAAGGGGAC (((..(((....)))))): -18.7 kcal/mol and 47.3 °C.
On the same counts, the results for GTCCGCCGAAAGGCCGAC (((.(((....))).))) are -20.5 kcal/mol and 49.2 °C.
Turning to GTCCGCGAAAGCGAAGAC ((((((....)))..))), the folding enthalpy in data set [1] was -17.4 kcal/mol. The Tm in data set [2] was 45.4 °C.
In the case of GTCCGCGAAAGCGGCGAC ((((((....)))..))), in data set [1], the folding enthalpy was -10.7 kcal/mol. In addition, in data set [2], the Tm came out at 67 °C.
The matching figures for GTCCGCGAAAGCGGGAC ((((((....))).))): -12.4 kcal/mol and 63.5 °C.
The matching figures for GTCCGCGAAAGCGTGAC ((((((....))).))): -19.8 kcal/mol and 58 °C.
Turning to GTCCGGAAACGGAC (((((....))))), the folding enthalpy in data set [1] was -28.2 kcal/mol. In data set [2], the Tm amounted to 67.4 °C.
On the same counts, the results for GTCCGGCGAAAGCCGAC (((.(((....)))))) are -9.75 kcal/mol and 49.1 °C.
On the same counts, the results for GTCCGTCGAAAGACGAC (((.(((....)))))) are -13.4 kcal/mol and 50.6 °C.
For GTCCTCGAAAGAGGCGAC ((((((....)))..))), the folding enthalpy in data set [1] is -17 kcal/mol. The Tm in data set [2] amounted to 50.9 °C.
On the same counts, the results for GTCCTCGAAAGAGGGGAC ((((((....)))..))) are -11.6 kcal/mol and 43.6 °C.
On to GTCCTCGGAAACAAGGAC (((((.(....).))))), for which, in data set [1], the folding enthalpy is -25.8 kcal/mol. In data set [2], the Tm was 39.3 °C.
For GTCCTCGGAAACGAAGAC (((.(((....))).))), in data set [1], the folding enthalpy is -26 kcal/mol. In data set [2], the Tm came out at 38 °C.
The matching figures for GTCCTCGGAAACGGGGAC ((((.((....)).)))): -45.3 kcal/mol and 55.7 °C.
On the same counts, the results for GTCCTGGGAAACCAGGAC (((((((....))))))) are -36 kcal/mol and 66.7 °C.
The matching figures for GTCCTGGGAAACCGGGAC ((((.((....)).)))): -39.2 kcal/mol and 55.7 °C.
In the case of GTCCTGTCGAAAGACGAC (((..(((....)))))), in data set [1], the folding enthalpy was -11.2 kcal/mol. Moreover, the Tm in data set [2] came to 34.1 °C.
The matching figures for GTCCTTCCGAAAGGAGAC (((..(((....)))))): -11.4 kcal/mol and 28.1 °C.
The matching figures for GTCCTTCGAAAGAACGAC (((.(((....))).))): -23.3 kcal/mol and 33.5 °C.
On the same counts, the results for GTCCTTGCGAAAGCAGAC (((..(((....)))))) are -12.3 kcal/mol and 32.3 °C.
Turning to GTCGAAGGAAACTCCGAC ((((.((....)).)))), the folding enthalpy in data set [1] is -27.6 kcal/mol. Moreover, the Tm in data set [2] amounted to 42.1 °C.
The matching figures for GTCGACCGAAAGGTGGAC (((.(((....))).))): -42.1 kcal/mol and 56.1 °C.
On the same counts, the results for GTCGACCGAAAGGTTGAC (((.(((....))).))) are -34.8 kcal/mol and 62.2 °C.
The matching figures for GTCGACGAAAGTCCCGAC ((((((....)))..))): -16.1 kcal/mol and 34 °C.
As for GTCGACGAAAGTCTCGAC ((((((....)))..))), the folding enthalpy in data set [1] was -18.3 kcal/mol. In addition, the Tm in data set [2] was 41.8 °C.
The matching figures for GTCGACGAAAGTCTGAC ((((((....))).))): -21.8 kcal/mol and 49.5 °C.
For GTCGACGAAAGTCTTGAC ((((((....)))..))), the folding enthalpy in data set [1] was -15.4 kcal/mol. Moreover, the Tm in data set [2] amounted to 36.2 °C.
Consider GTCGACGGAAACACCGAC ((((..(....)..)))), for which the folding enthalpy in data set [1] was -24.8 kcal/mol. The Tm in data set [2] is 31.6 °C.
With GTCGACGGAAACATCGAC (((((.(....).))))), the folding enthalpy in data set [1] is -39.8 kcal/mol. Besides, the Tm in data set [2] came out at 46.3 °C.
On the same counts, the results for GTCGACGGAAACGTTGGC (.(.(((....))).).) are -24.6 kcal/mol and 46.2 °C.
On the same counts, the results for GTCGATCGAAAGATAGAC (((.(((....))).))) are -42.7 kcal/mol and 50.4 °C.
Take GTCGATGAAAATCGAC ((((((....)))))): the folding enthalpy in data set [1] was -39.4 kcal/mol. Further, the Tm in data set [2] was found to be 61.3 °C.
The matching figures for GTCGATGGAAACATCGAC (((((((....))))))): -44.8 kcal/mol and 67.3 °C.
The matching figures for GTCGATGGAAACATCGGC (.(((((....))))).): -42.2 kcal/mol and 56.1 °C.
As for GTCGATGGAAACATTGGC (.(.(((....))).).), in data set [1], the folding enthalpy was -29.2 kcal/mol. Also, the Tm in data set [2] is 35.1 °C.
On the same counts, the results for GTCGATGGAAACGTCGAC (((((.(....).))))) are -37.6 kcal/mol and 54.8 °C.
On the same counts, the results for GTCGCACGAAAGTGGGAC (((.(((....))).))) are -38.5 kcal/mol and 67.4 °C.
The matching figures for GTCGCACGAAAGTGTGAC (((.(((....))).))): -42.4 kcal/mol and 67.4 °C.
For GTCGCCGAAAGGCGAGAC ((((((....)))..))), in data set [1], the folding enthalpy was -7.32 kcal/mol. Moreover, the Tm in data set [2] came out at 51.8 °C.
The matching figures for GTCGCCGAAAGGCTCGAC ((((((....)))..))): -13.2 kcal/mol and 39.1 °C.
The matching figures for GTCGCGGGAAACCGTGGC (.(.(((....))).).): -28.5 kcal/mol and 50.3 °C.
On the same counts, the results for GTCGCTTCGAAAGAAGAC (((..(((....)))))) are -9.98 kcal/mol and 33.9 °C.
Consider GTCGGACGAAAGTCGAC (((.(((....)))))), for which the folding enthalpy in data set [1] was -28 kcal/mol. Also, in data set [2], the Tm came out at 56.9 °C.
The matching figures for GTCGGAGGAAACTCTGAC (((.(((....))).))): -45.4 kcal/mol and 50 °C.
Take GTCGGATCGAAAGATGAC (((..(((....)))))): the folding enthalpy in data set [1] is -16.7 kcal/mol. For the same sequence, in data set [2], the Tm is 31.7 °C.
The matching figures for GTCGGCGAAAGCCCTGAC ((((((....)))..))): -10.4 kcal/mol and 35.6 °C.
In the case of GTCGGCGAAAGCCGAGAC ((((((....)))..))), the folding enthalpy in data set [1] is -7.78 kcal/mol. Further, the Tm in data set [2] was determined as 55.6 °C.
On to GTCGGCGAAAGCCTGGAC ((((((....)))..))), for which the folding enthalpy in data set [1] was -15.2 kcal/mol. Further, in data set [2], the Tm was 45 °C.
On the same counts, the results for GTCGGCTCGAAAGAGGAC (((..(((....)))))) are -16 kcal/mol and 32.2 °C.
The matching figures for GTCGGGACGAAAGTCGAC (((..(((....)))))): -18.9 kcal/mol and 47.5 °C.
The matching figures for GTCGGGCGAAAGCCGAC (((.(((....)))))): -23 kcal/mol and 68.6 °C.
For GTCGGGGCGAAAGCCGAC (((..(((....)))))), in data set [1], the folding enthalpy was -17.2 kcal/mol. Further, the Tm in data set [2] was determined as 56.9 °C.
On the same counts, the results for GTCGGGGGAAACCCTGAC (((.(((....))).))) are -53.6 kcal/mol and 53.4 °C.
Turning to GTCGGGGGAAACTCCGGC (.(((.(....).))).), the folding enthalpy in data set [1] was -29.9 kcal/mol. In addition, the Tm in data set [2] was 47.2 °C.
Consider GTCGGTCGAAAGACAGAC (((.(((....))).))), for which the folding enthalpy in data set [1] is -37.8 kcal/mol. Moreover, the Tm in data set [2] worked out at 57.8 °C.
Regarding GTCGGTCGAAAGACGGAC (((.(((....))).))), the folding enthalpy in data set [1] was -34.8 kcal/mol. For the same sequence, in data set [2], the Tm is 59.1 °C.
The matching figures for GTCGGTGGAAACATCGAC ((((.((....)).)))): -45.1 kcal/mol and 53.9 °C.
Take GTCGTAGGAAACTATGGC (.(.(((....))).).): in data set [1], the folding enthalpy is -17.8 kcal/mol. For the same sequence, in data set [2], the Tm is 32 °C.
On the same counts, the results for GTCGTCCGAAAGGATGAC (((.(((....))).))) are -54.4 kcal/mol and 62.1 °C.
Take GTCGTCGAAAGACCGAC ((((((....))).))): the folding enthalpy in data set [1] was -23.5 kcal/mol. Besides, the Tm in data set [2] was 50.7 °C.
On the same counts, the results for GTCGTCGAAAGACCTGAC ((((((....)))..))) are -14.7 kcal/mol and 31.7 °C.
On the same counts, the results for GTCGTCGAAAGACTAGAC ((((((....)))..))) are -18.4 kcal/mol and 42.5 °C.
As to GTCGTCGAAAGACTCGAC ((((((....)))..))), the folding enthalpy in data set [1] is -14.9 kcal/mol. The Tm in data set [2] is 38.6 °C.
GTCGTCGAAAGACTGGAC ((((((....)))..))): the folding enthalpy in data set [1] was -20.7 kcal/mol. Further, the Tm in data set [2] was determined as 39.2 °C.
The matching figures for GTCGTGGAAACACGAC ((((((....)))))): -35.4 kcal/mol and 68.5 °C.
Take GTCGTGGGAAACCATGGC (.(.(((....))).).): the folding enthalpy in data set [1] was -25.6 kcal/mol. In data set [2], the Tm worked out at 40.6 °C.
On the same counts, the results for GTCGTGGGAAACCGTGAC (((..((....))..))) are -25.9 kcal/mol and 36.7 °C.
